Lmaj promast – Leishmania major promastigote growth inhibition, primary screen; Leishmania major promastigotes, resazurin fluorescence viability; inhibition, % at 10 µM; 9% of 200,000 active; in the data active = inhibition above about 50%;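 also: promastigotes grown with compound for 44 hours at 28 °C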
ROMK primary – ROMK potassium channel modulators, primary screen, cell-based, thallium flux, MLSMR library. ATP-sensitive inward rectifier potassium channel 1 (Homo sapiens), P48048. Tet-inducible ROMK, thallium flux fluorescence; actives lie on both sides. B-score at 10 µM. 2% of 130,000 active. AID 1918, 2009;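 active = signal ratio slope over the read window, or its plate-corrected B-score, at least 3 SD from the plate mean, either direction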;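 also: B-score of the F/F0 ratio slope over 7 to 12 s after thallium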
Target sequence (P48048 whole entry, looked up): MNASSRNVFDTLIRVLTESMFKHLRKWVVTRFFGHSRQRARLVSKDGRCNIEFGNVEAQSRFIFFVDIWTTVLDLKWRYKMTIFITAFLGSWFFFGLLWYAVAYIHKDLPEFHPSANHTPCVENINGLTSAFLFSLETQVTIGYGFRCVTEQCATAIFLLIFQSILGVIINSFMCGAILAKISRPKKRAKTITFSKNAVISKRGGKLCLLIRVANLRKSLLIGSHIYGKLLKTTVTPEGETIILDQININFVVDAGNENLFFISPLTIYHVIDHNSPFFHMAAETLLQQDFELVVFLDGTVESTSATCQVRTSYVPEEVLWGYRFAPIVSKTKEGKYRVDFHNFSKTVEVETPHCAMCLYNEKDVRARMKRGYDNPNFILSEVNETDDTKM
Diaph inh CS – diaphorase inhibitors and chemical oxidizers, primary screen, counter-screen for diaphorase-coupled primary assays, biochemical, uHTS, resorufin fluorescence; diaphorase resazurin-to-resorufin fluorescence, NADH, 16 min; bacterial (C. kluyveri) enzyme, not human; inhibition, % at 20 µM; 0.69% of 190,000 active; AID 1217, 2008;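 active = primary screen inhibition at 20 µM above a set limit, cut at about 50% in these data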;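 also: plate controls were DMSO with full reaction for no effect and wells lacking NADH for full effect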
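Assay system: diaphorase enzyme from Clostridium kluyveri; Input: enzyme working solution with 0.14 U/mL diaphorase; Timing: 16 min at room temperature; Technique: resorufin fluorescence, excitation 544 nm, emission 590 nm; Benchmarks: positive control minus NADH, DMSO neutral control.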
Cl transport mod – KCC2 cotransporter modulators, thallium flux, primary screen, cell-based, HEK293 KCC2, FluoZin-2 fluorescence, MLSMR; Solute carrier family 12 member 5 (Homo sapiens), Q9H2X9; B-score of Tl+ flux slope (higher = more flux/activation; lower = inhibition) at 10 µM; 2.2% of 190,000 active; KCC2 cells, thallium flux FluoZin-2 fluorescence;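 active = thallium flux slope and its plate-corrected score both differing from the plate sample mean at a set confidence after two filtering rounds, in either direction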;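 also: slope of fluorescence scaled to starting intensity during 10 to 20 s after thallium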
Diaph act CS – compounds boosting diaphorase resazurin reduction – biochemical, uHTS, resorufin fluorescence, counter-screen for diaphorase-coupled primary assays, primary screen; activation factor at 20 µM; Diaphorase/resazurin coupled assay, 16 min; hits give high values; 1 = vehicle wells, 0 = NADH-free wells; 0.005% of 190,000 active;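 active = diaphorase activity raised at least twofold by the compound at 20 µM; inactive = activation factor below 2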
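Material: purified diaphorase enzyme from Clostridium kluyveri; Also added: 0.114 mM NADH and 0.1 mM resazurin, final amounts; Doses: single compound dose of 20 µM, 1% DMSO final; Times: 16 min enzyme reaction, ambient temperature; Detection: resorufin fluorescence, excitation 544 nm, emission 590 nm; Measure: increased resorufin signal from activators or reducing compounds.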
WT yeast gro inh – growth inhibition of WT strain, primary screen, mitochondrial fusion inhibitor project, WT and mutant strains, chemical genetic. mitochondrial fusion phenotypic screen. inhibition, % at 10 µM. AID 1362, 2008. 2.1% of 190,000 active; in the data active = inhibition above about 58%; tested in S. cerevisiae
* = called active by the depositor; nt = not tested or not shown. Compounds with a hit are over-represented: about 12% of the library has one in this group of screens.

SMILES	Lmaj promast	ROMK primary	Diaph inh CS	Cl transport mod	Diaph act CS	WT yeast gro inh
CCC(Oc1ccccc1)C(=O)Nc1ccsc1C(=O)OC (centres undefined)	73.7*	0.35	4.6	-1.44	1	37.4
COc1cc(N)ccc1NC(=O)c1cccs1	72.9*	nt	-0.2	-0.764	1	-5.0
CCOc1cc(C)c(S(=O)(=O)Nc2ccc(F)cc2)cc1C	58.4*	-0.408	21.5	nt	0.8	-3.9
C=CCn1c(-c2cc3c(s2)CCC(CC)C3)n[nH]c1=S (centres undefined)	-7.0	-0.462	20.8	4.14	0.8	74.2*
CCCCn1nc2cc(C(=O)NCc3ccccc3)ccc2c1OCC	5.1	nt	19.4	0.222	0.8	22.9
CC(=O)Nc1ccc(C(=O)OCc2ccc(Br)cc2)cc1	2.0	nt	10.2	-0.15	0.9	69.3*
CC(C)(O)C#Cc1ccc(CN2CCN(Cc3ccccc3)C(CCO)C2)s1 (centres undefined)	5.1	0.602	-1.2	-0.784	1	7.4
Oc1cccc(Nc2nc(NCC3CCCO3)c3ccccc3n2)c1 (centres undefined)	100.3*	nt	-10.9	nt	1.1	-2.1
COC(=O)c1ccc(/C=N/N2CCN(Cc3ccc(C)cc3C)CC2)cc1	83.9*	-0.096	16.2	0.937	0.8	16.8
COC(=O)c1ccc(NC(=O)C(=O)N2CCN(C(=S)Nc3ccc(C)cc3)CC2)cc1	66.0*	-1.08	7.2	1.87	0.9	19.4
Cc1ccc(-c2ccc(/C=N/n3cnnc3)o2)cc1Cl	71.0*	nt	20.2	0.0384	0.8	27.3
O=C(NC(=S)Nc1ccc(N2CCCCC2)cc1)c1cccs1	-6.5	nt	32.2	nt	0.7	3.2
Cc1ccc(S(=O)(=O)Nc2ccc(C(=O)OCC(=O)N(CCC#N)c3ccccc3)cc2)cc1C	0.4	-0.0829	13.4	-0.973	0.9	-5.2
Cc1ccc(S(=O)(=O)NCc2ccco2)cc1C(N)=O	-7.2	1.06	1.9	1.37	1	13.5
O=C(Nc1cc(S(=O)(=O)N2CCCC2)ccc1OCC(F)(F)F)c1ccccc1F	-5.3	-0.0434	3.0	2.01	1	3.0
COc1ccc(OC)c(S(=O)(=O)N2CCC(C(=O)NCCc3ccccc3)CC2)c1	16.9	nt	10.9	-2.33	0.9	16.6
CCN(CC)S(=O)(=O)c1cc(NS(=O)(=O)c2ccccc2)ccc1C	52.0*	nt	16.9	0.121	0.8	-18.9
CNc1ccccc1C(C)(C)c1cc(-c2cccc(OC)c2)no1	11.7	-0.275	14.9	-0.202	0.9	62.8*
CC(=O)c1ccc(-n2nnnc2SCC(=O)Nc2sc(C)c(C)c2C#N)cc1	-4.8	0.0274	3.0	-0.634	1	9.0
CCOC(=O)C(=CNc1cc(Cl)c(-c2ccco2)c(Cl)c1)C(=O)OCC	nt	nt	nt	0.704	nt	nt
C=CCn1c(=O)c2ccccc2n2c(Sc3nnnn3-c3ccccc3)nnc12	56.5*	nt	14.1	0.029	0.9	-30.7
CN(c1ccccc1)S(=O)(=O)c1cccc(C(=O)OCC(=O)NCc2ccco2)c1	8.7	0.099	1.7	-1.31	1	-9.4
O=C(Cc1cnn(-c2ccccc2)c1)c1ccc(O)c(O)c1O	-9.5	1.6	68.7*	-0.392	0.3	-11.4
COc1cc(NC(=O)C2CCCO2)c(OC)cc1NC(=O)c1ccccc1 (centres undefined)	83.3*	nt	9.7	-0.529	0.9	28.2
CSc1ccc(CN2CCN(Cc3ccccc3)C(CCO)C2)cc1 (centres undefined)	74.2*	-0.013	18.6	nt	0.8	-2.1
COc1cc(CNc2ccccc2SC)cc(OC)c1OC	0.3	-0.817	10.2	-0.738	0.9	2.1
CC(c1cccs1)N(Cc1ccco1)C(=O)Nc1ccc(Cl)c(Cl)c1 (centres undefined)	24.5	nt	20.0	-1.15	0.8	64.3*
COc1ccc(C)cc1S(=O)(=O)Nc1ccc(F)cc1	30.8	nt	-5.8	0.0393	1.1	62.4*
CN1CCN(S(=O)(=O)c2ccc(C(=O)Nc3ccccc3)cc2)CC1	-1.9	0.0463	5.3	0.418	0.9	-1.3

Source: PubChem (several laboratories)
